Test results published in PubChem BioAssay.
Activity calls are given as the source filed them.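 Rule for the calls, unless noted: active = viability at or below 30% in both replicate assays; inconclusive = viability at or below 30% in just one of the two assays; inactive = the rest.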

Experiments:
[1] = SK-BR-3 cell growth inhibitors, pilot screen, 24 h, human (AID 572;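 active = viability at or below 10% of carrier control in both of two separate runs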;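 note: compound exposure lasted between 18 and 24 h rather than exactly 24 h; 100% = carrier-treated control wells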); settings: SK-BR-3 viability, CellTiter-Glo luminescence, at 10 µM, stronger effect = lower value
[2] = HUVEC growth inhibition – cell-based, human, primary screen (AID 575); settings: HUVEC proliferation, CellTiter-Glo luminescence, 72 h; at 10 µM; stronger effect = lower value;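 note: 100% = median of untreated cell wells with 0.1% DMSO on each plate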
Method in brief: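 Test system: HUVEC primary cells. Quantity: 1250 endothelial cells in each well. Dosing: single-point 10 µM, DMSO 0.1% final. Incubation: 72 h treatment at 37 °C. Measured by: CTG luminescence. Control set: DMSO cell controls and MePR drug controls. Plate: collagen-coated 384-well format.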

[3] = growth inhibitors of H69AR lung tumor, primary screen, human, duplicate replicates (AID 580;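 active = viability at or under a set limit in both replicates, limit being median viability minus 3 SD, cut at about 48% in these data, passing the limit was not always enough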;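 note: 100% = mean luminescence of untreated wells and 0% = no signal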); settings: H69AR lung tumor cells viability, ATP luminescence, 72 h; at 10 µM; stronger effect = lower value
[4] = reversal of MRP1-mediated doxorubicin resistance, pilot screen, H69AR cells, doxorubicin co-treatment (AID 601;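 active = viability loss from added drug above about 55%, and viability with drug at most 40%, in both replicates, limit read from the data, passing the limit was not always enough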); settings: CellTiter-Glo, 72 h, at 10 µM; for differential viability (reversal): stronger effect = higher value
[5] = 384-well plate pilot, post-Golgi transport modulator project, inhibition of yeast transport mutant growth (AID 636; in the data active = inhibition above about 31%); settings: absorbance 615 nm, about 18 h, stronger effect = higher value
[6] = growth suppression of yeast trafficking mutant, preliminary HTS, modulators of trafficking downstream of Golgi apparatus project, 1536-format plate, OD 615 nm (AID 637; in the data active = inhibition above about 30%); settings: yeast transport mutant growth, absorbance 615 nm, 18 h; stronger effect = higher value
[7] = H69AR cells + 2 uM doxorubicin, measured here: viability with 2 uM doxorubicin, stronger effect = lower value
[8] = H69AR cells, compound alone cytotoxicity

Structure (SMILES)	viability [1]	viability [2]	viability [3]	differential viability (reversal) ([4]; H69AR cells + 2 uM doxorubicin)	viability [4, 7] [%]	viability [4, 8] [%]	inhibition [5]	inhibition [6]
O=C(CSc1nccn1Cc1ccccc1)Nc1nccs1	90% (inactive)	98.6% (inactive)	108% (inactive)	6.88% (inactive)	101	108	-0.26% (inactive)	1.48% (inactive)
Cn1c(=O)[nH]c(=O)c2c1nc(N1CCOCC1)n2CC(O)COc1ccc2ccccc2c1 (configuration not stated)	70% (inactive)	88.7% (inactive)	88.3% (inactive)	-1.6% (inactive)	89.9	88.3	-6.58% (inactive)	-1.82% (inactive)
CC(C(=O)NC(=O)NC1CCCCC1)N1CCN(c2ccccn2)CC1 (configuration not stated)	96% (inactive)	95.6% (inactive)	104% (inactive)	14.7% (inactive)	88.9	104	-2.4% (inactive)	-3.27% (inactive)
COc1ccc(OC)c(Nc2nc(-c3cccs3)cs2)c1	82% (inactive)	60.7% (inactive)	76.5% (inactive)	-7.61% (inactive)	84.1	76.5	-6.71% (inactive)	0.36% (inactive)
O=C(NCc1ccccc1)c1cc(-c2ccco2)on1	111% (inactive)	100% (inactive)	94% (inactive)	16.6% (inactive)	77.3	94	-0.13% (inactive)	4.59% (inactive)
CN(Cc1ccccc1)C(=O)c1cc(-c2ccc(Br)cc2)on1	80% (inactive)	94.2% (inactive)	103% (inactive)	7.97% (inactive)	95.3	103	-4% (inactive)	-3.45% (inactive)
O=C(O)CCn1c(=O)c2ccccc2c2ccccc2c1=O	87% (inactive)	109% (inactive)	100% (inactive)	5.16% (inactive)	94.8	100	0.14% (inactive)	-8.06% (inactive)
CC(=O)c1ccc(-n2nnnc2SCC(=O)N2CCc3ccccc3C2)cc1	94% (inactive)	106% (inactive)	88.9% (inactive)	-12.1% (inactive)	101	88.9	-6.3% (inactive)	-14.7% (inactive)
COc1ccc2c(c1)c(CC(=O)OCC(=O)O)c(C)n2C(=O)c1ccc(Cl)cc1	133% (inactive)	66.8% (inactive)	96.2% (inactive)	5.33% (inactive)	90.9	96.2	-5.06% (inactive)	-0.67% (inactive)
COCCNC(=O)C(c1cccs1)N(C(=O)Cn1nnc2ccccc21)c1ccccc1 (configuration not stated)	97% (inactive)	107% (inactive)	97.2% (inactive)	3.17% (inactive)	94	97.2	-2.34% (inactive)	-5.9% (inactive)
O=C(Nc1cccc2ccccc12)N1CCN(c2ccccc2)CC1	89% (inactive)	96.8% (inactive)	94.4% (inactive)	-7% (inactive)	101	94.4	-0.91% (inactive)	0.49% (inactive)
O=S(=O)(c1ccc2c(c1)OCCO2)N1CCN(Cc2ccc3c(c2)OCO3)CC1	112% (inactive)	105% (inactive)	88.4% (inactive)	-6.71% (inactive)	95.1	88.4	-3.24% (inactive)	1.09% (inactive)
COc1cccc2sc(NC(=O)c3ccc(S(=O)(=O)N4CCOCC4)cc3)nc12	113% (inactive)	85.5% (inactive)	86.7% (inactive)	16.8% (inactive)	69.8	86.7	-7.16% (inactive)	-8.18% (inactive)
c1ccc(-c2nc3cnccn3c2Nc2ccc3c(c2)OCCO3)cc1	96% (inactive)	107% (inactive)	91.5% (inactive)	38.5% (inactive)	52.9	91.5	-5.47% (inactive)	-1.27% (inactive)
O=C(O)c1ccc(NC(=O)c2cccs2)cc1	87% (inactive)	94.7% (inactive)	92.5% (inactive)	12.8% (inactive)	79.7	92.5	-5.73% (inactive)	-4.55% (inactive)
COc1ccc(OC)c(-c2cc(C(=O)NCc3cccs3)no2)c1	101% (inactive)	76.2% (inactive)	94.4% (inactive)	7.29% (inactive)	87.1	94.4	-2.6% (inactive)	-5.74% (inactive)
CC(=O)Oc1ccc(C(c2ccc(OC(C)=O)cc2)c2ccccn2)cc1	91% (inactive)	79% (inactive)	94.9% (inactive)	-0.25% (inactive)	95.2	94.9	-0.52% (inactive)	0.83% (inactive)
COc1ccc(OC)c(NC(=O)C2C3CC4OC(=O)C2C4C3)c1 (configuration not stated)	103% (inactive)	102% (inactive)	98.3% (inactive)	8.29% (inactive)	90	98.3	-6.89% (inactive)	-4% (inactive)
O=C(Nc1nc(-c2ccccc2)cs1)C1CCCO1 (configuration not stated)	91% (inactive)	101% (inactive)	94.2% (inactive)	10.9% (inactive)	83.3	94.2	-4.4% (inactive)	-2.18% (inactive)
